Experimental data pooled from the literature.
Lines come from different studies, so protocols differ. In brackets after ≈: the same amount, converted by molar mass.

CC(C)(C)C1=CC(=NNC(=O)C2CCCCC2)C=C(C(C)(C)C)C1=O gave an IC50 of greater than 100 µM (Toxoplasma gondii; parasite growth, fluorescence; 5 days, intracellular).
The EC50 of COc1cc2[nH]c3cc(Oc4ccc(OC(F)(F)F)cc4)ccc3c(=O)c2cc1F is reported as 0.63 nM (Toxoplasma gondii; parasite growth; 72 h, intracellular).
With N=C(NCCCCCCNC(=N)NC(=N)Nc1ccc(Cl)cc1)NC(=N)Nc1ccc(Cl)cc1 the IC50 was 5.97 µM (Acanthamoeba castellanii; parasite growth, resazurin; 96 h).
CCc1nc(N)nc(N)c1-c1ccc(Cl)cc1 has an IC50 of 16.1 µM (Toxoplasma gondii; parasite growth; human Fibroblast; intracellular).
O=C1C(O)=C([C@H]2CC[C@H](c3ccc(Cl)cc3)CC2)C(=O)c2ccccc21 has an EC50 of 10.6 nM (Toxoplasma gondii; parasite growth; 72 h, intracellular).
For Cc1nc2sccn2c1C(=O)N1CCN(CCn2cc(-c3ccc(C(C)(C)C)cc3)nn2)CC1, the IC50 was greater than 128 µM (Mycolicibacterium smegmatis; microbial growth; 72 h).
For N#Cc1cc(-c2nc3ccccc3s2)c(=O)n(NS(=O)(=O)c2ccccc2)c1N, the IC50 was 110 µg/mL (Human mastadenovirus B; plaque formation; HEp-2).
For CCc1cc(Nc2cc(=O)n(CCCCO)c(=O)[nH]2)ccc1C, the MIC was 32 µg/mL (≈ 101 µM) (Lacticaseibacillus casei; microbial growth, agar dilution; 48 h).
The IC50 of OC[C@H]1O[C@@H](n2ccc3c(O)ncnc32)[C@H](O)[C@@H]1O is reported as 36.1 µM (Toxoplasma gondii; parasite growth; human Fibroblast; intracellular).
With O=c1[nH]c(NCc2ccc(Cl)c(Cl)c2)nc2ncn(CCCCCN3CCOCC3)c12 the MIC was 16 µg/mL (≈ 34.4 µM) (Lacticaseibacillus casei; microbial growth, agar dilution; 48 h).
C[C@@H](c1ncncc1F)[C@](O)(Cn1cncn1)c1ccc(F)cc1F has an IC50 of 21.6 µM (Acanthamoeba castellanii; parasite growth, resazurin; 7 days).
For Cc1ccc(C(=O)ON=C2C=C(C(C)(C)C)C(=O)C(C(C)(C)C)=C2)cc1, the IC50 was 13 µM (Toxoplasma gondii; parasite growth, fluorescence; 5 days, intracellular).
